M4 ag – human M4 muscarinic receptor agonists, primary screen, CHO-K1 cells, Fluo-8 calcium fluorescence; Muscarinic acetylcholine receptor M4 (Homo sapiens), P08173; CHO-K1 hM4/Gqi5; vehicle 0%, full acetylcholine response 100%; activation, % at 3 µM; 360,000 tested, 0.14% active; AID 624127, 2012;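 active means activation above the run mean over all test wells plus 3 SD, cut at about 32% in these data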;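 further: peak over basal fluorescence ratio per well then scaled between controls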
CHRM5 agonist – human M5 muscarinic receptor agonists, primary screen, CHO-K1 cells, Fluo-8 calcium fluorescence | 360,000 tested, 0.19% active | activation, % at 3 µM | CHO-K1 hM5 cells; 0% DMSO wells, 100% maximal acetylcholine response | AID 624037, 2012 | Muscarinic acetylcholine receptor M5 (Homo sapiens), P08912;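 active means activation above the run's mean over test compounds plus 3 SD, cut at about 23% in these data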;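 further: signal is peak over basal fluorescence ratio across the kinetic read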
Target sequence (P08912 whole entry, looked up): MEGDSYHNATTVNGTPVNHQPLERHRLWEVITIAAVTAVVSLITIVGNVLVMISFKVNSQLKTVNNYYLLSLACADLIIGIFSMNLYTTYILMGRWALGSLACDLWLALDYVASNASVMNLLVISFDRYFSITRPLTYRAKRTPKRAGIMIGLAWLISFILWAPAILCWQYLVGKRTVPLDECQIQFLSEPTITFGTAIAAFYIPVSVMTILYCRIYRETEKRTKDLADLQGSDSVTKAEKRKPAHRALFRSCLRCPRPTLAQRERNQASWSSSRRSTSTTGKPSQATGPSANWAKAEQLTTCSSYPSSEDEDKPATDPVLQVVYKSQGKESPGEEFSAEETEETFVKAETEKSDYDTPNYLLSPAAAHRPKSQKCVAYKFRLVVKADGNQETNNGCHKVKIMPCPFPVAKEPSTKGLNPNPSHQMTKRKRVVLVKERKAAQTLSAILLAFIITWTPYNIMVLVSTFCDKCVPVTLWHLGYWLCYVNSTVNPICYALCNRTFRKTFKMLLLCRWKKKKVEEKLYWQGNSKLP
M4 PAM – human M4 muscarinic receptor positive allosteric modulators, primary screen, CHO-K1 cells, Fluo-8 calcium fluorescence | CHO-K1 hM4/Gqi5, ACh EC20; 0% = ACh EC20, 100% = maximal ACh | activation, % at 3 µM | 360,000 tested, 0.4% active;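 active means activation above its plate's cutoff, the mean activation of sample wells plus 3 SD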
CHRM5 antagonist – human M5 muscarinic receptor antagonists, primary screen, CHO cells, Fluo-8 calcium fluorescence; 360,000 tested, 0.59% active; CHO-hM5 cells, ACh EC80; AID 624040, 2012; inhibition, % at 3 µM; Muscarinic acetylcholine receptor M5 (Homo sapiens), P08912;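 active means inhibition above a per-plate cutoff, the mean of that plate's test compounds plus 3 SD, cut at about 27% in these data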
CHRM5 PAM – human M5 muscarinic receptor positive allosteric modulators, primary screen, CHO-K1 cells, Fluo-8 calcium fluorescence; Muscarinic acetylcholine receptor M5 (Homo sapiens), P08912; CHO-K1 hM5, ACh EC20 PAM; 0% = ACh EC20, 100% = ACh EC100; activation, % at 3 µM; 360,000 tested, 0.3% active; AID 624038, 2012;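 active means activation above the run cutoff, the mean activation of all test compounds plus 3 SD, cut at about 18% in these data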
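System – CHO-K1 hM5 cells · Compound – 3 µM, single dose · Incubation – compound preincubation 140 s before EC20 acetylcholine addition · Technique – Fluo-8 calcium fluorescence · Measure – Max/basal fluorescence ratio as % of EC20–EC100 ACh window · Benchmarks – low control EC20 acetylcholine (0%), high control EC100 acetylcholine (100%) · Replication – singlicate, one well per test compound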
M4 antag – human M4 muscarinic receptor antagonists, primary screen, CHO cells, Fluo-8 calcium fluorescence | 360,000 tested, 0.73% active | Muscarinic acetylcholine receptor M4 (Homo sapiens), P08173 | AID 624125, 2012 | CHO-hM4 cells, ACh EC80 | inhibition, % at 3 µM;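 active means inhibition above its plate's cutoff, the mean inhibition of sample wells plus 3 SD, cut at about 27% in these data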
Each line names hits and unclear results; the compound was inactive in the other large screens. Rows were chosen to be rich in hits. Some 1.8% of all compounds tested hit in one or more screens of this group.

COc1ccc(N(Cc2nnc3n2CCCCC3)C(=O)Nc2ccccc2)cc1	none
CN1C2CC(OC(=O)C(CO)c3ccccc3)CC1C1OC12 (stereo not drawn)	M4 antag 99 (no result: CHRM5 agonist, CHRM5 antagonist, CHRM5 PAM)
O=C(O)CSC1c2ccccc2C(=O)N1c1ccccc1 (stereo not drawn)	CHRM5 PAM 37
COc1ccc(C(CNC(=O)C(=O)NC2CCCC2)N2CCN(C)CC2)cc1 (stereo not drawn)	none
COc1cccc(C2SCC(=O)N2c2ccc(Cl)cc2)c1OC (stereo not drawn)	CHRM5 antagonist 28, M4 antag 59
CC(C)C[C@@H](CO)N(Cc1ccccc1)S(=O)(=O)N(Cc1ccccc1)[C@@H](CO)CC(C)C	none
CCO[C@H]1OC(C(=O)NCc2ccccc2)=C[C@@H](c2ccc3c(c2)OCO3)[C@@H]1CCCO	CHRM5 agonist 25
CC(=O)N1CCN(C(=O)c2ccc(OC3CCN(CCc4ccccc4)CC3)cc2)CC1	none
CC[N+](C)(CC)CCOC(=O)C1c2ccccc2Oc2ccccc21	CHRM5 antagonist 99, M4 antag 99
Cc1ccc(Oc2ncccc2C(=O)NCC(=O)O)cc1	CHRM5 PAM 21
Cc1ccc(C2=N/C(=C/N3CCOCC3)C(=O)O2)cc1	CHRM5 PAM 38
CC(C)CN(C(=O)COC(=O)CCc1c[nH]c2ccccc12)c1c(N)n(Cc2ccccc2)c(=O)[nH]c1=O	none
CCOC(=O)CSc1nc2cc(S(=O)(=O)N3CCOCC3)ccc2n1CC	none
COc1ccc(-c2csc(C(NC(C)=O)c3ccccc3)n2)cn1 (stereo not drawn)	none
O=C1NC[C@H](CCCCN2CCN(CCC3CCCCC3)C(=O)C2=O)N(CCC2CCCCC2)C1=O	none
COC(=O)C1CCN(c2cc(=O)n(Cc3ccc(F)cc3)c(=O)[nH]2)CC1	none
CC(C)CC(N)c1csc(Nc2ccccn2)n1 (stereo not drawn)	none
Cc1ccc(CN2CC(N3CC=CC3)CS2(=O)=O)cc1 (stereo not drawn)	none
COc1ccccc1NC(=O)CSCc1nc2ccccc2[nH]1	M4 PAM 21
O=C(c1cc(Cl)cc(Cl)c1)N1CCC2CC1c1cc(N3CCCCC3)ccc12 (stereo not drawn)	M4 antag 27
COc1ccc(NC(=O)C(Cl)=C(Cl)Cl)cn1	none
O=C(O)CSc1nnc(CSc2nc3ccccc3s2)n1-c1ccccc1	CHRM5 PAM 20
CC(C)C[C@@H](CN1CCC[C@H]1CN1C(=O)C(=O)NC[C@@H]1Cc1ccc(O)cc1)N1C[C@H](Cc2ccc(O)cc2)N(CCc2ccccc2)C(=O)C1=O	none
CCNCCC(=O)N1c2ccccc2Sc2ccc(C(F)(F)F)cc21	CHRM5 antagonist 100, M4 antag 96
O=C(Nc1ccnn1C1CCN(Cc2cc(Cl)ccc2O)CC1)C1CC1	none
CCn1cc(C(=O)N(C)c2cc(C)ccc2OC)c2cc(OC)c(OC)cc2c1=O	none
O=C(NC1CCCC1)C1C(c2ccc(C(F)(F)F)cc2)=Nc2ccccc2N1C(=O)c1cccc(C(F)(F)F)c1 (stereo not drawn)	M4 antag 35.0
Cc1nc2c(C)cccn2c1/C(O)=C1\C(=O)C(=O)N(CCN(C)C)C1c1ccco1 (stereo not drawn)	CHRM5 PAM 21
CCCCc1ccc(NC(=O)CN(C)CC(=O)Nc2ccccc2Cl)cc1	none
O=[N+]([O-])c1cccc(COc2ccc(CN3CCCCC3)cc2)c1	M4 antag 56
O=C(CNC(=O)N1CC(=O)Nc2ccccc21)NCCc1cccc(F)c1	M4 PAM 19
Cc1cccc(N2CCN(C(=O)c3ccc(NS(=O)(=O)c4c(C)noc4C)cc3)CC2)c1C	none
c1ccc(-c2noc(-c3ccno3)n2)nc1	none
Cc1ccc(NC(=S)NCCc2ccccc2)c(C)c1	none
O=C(CSc1nnc(C2CC2)n1CC1CCCO1)Nc1ccccc1Cl (stereo not drawn)	none
CCCCOC(=O)C1CN(c2ccccc2)N=C1C(C)=O (stereo not drawn)	none
CCCNS(=O)(=O)c1ccc(CCC(=O)Nc2cc(Cl)ccc2Oc2ccccc2)cc1	CHRM5 antagonist 29, M4 antag 43
Cc1cc(S(=O)(=O)NC2CC(C)(C)NC(C)(C)C2)c(Cl)cc1Cl	none
CS(=O)(=O)N(Cc1ccc(C(=O)NN=C2CCCC2)cc1)c1ccccc1	none
O=C1CCCC2=C1C1(CCCC1)N=C(Nc1nc3cc(-c4ccccc4)ccc3o1)N2	none
Cc1cc(C)cc(NC(=O)CSc2nc3[nH]ncc3c(=O)[nH]2)c1	M4 PAM 31.2, CHRM5 PAM 21.8
CC1(OC(=O)C2CCCC2)C(=O)C=C2C=C(c3ccsc3)N(C3CCCC3)C=C2C1=O (stereo not drawn)	CHRM5 agonist 39
Cc1ccc(S(=O)(=O)n2c(N)nc3ccccc32)cc1	CHRM5 antagonist 76, M4 antag 86
O=S(=O)(c1cccc2cnccc12)N1CCCNCC1	none
CSc1cccc(CN2CCC(Oc3cccc(C(=O)N4CCCC4)c3)CC2)c1	CHRM5 antagonist 28
CCOC(=O)C1CCN(C(=O)c2ccc(OC3CCN(C(=O)COC)CC3)cc2)CC1	M4 PAM 19.9
Cc1ccc([C@H]2C[C@@H](O)[C@H](n3cc(C4CC4)nn3)CN2Cc2cccs2)cc1	M4 PAM 17
O=C1NC[C@@H](CCCCN2CCN(CCC3CCCCC3)C(=O)C2=O)N(CCC2CCCCC2)C1=O	none
CC(=O)NC(C)(c1ccccc1)c1nc(-c2csc3ccccc23)cs1 (stereo not drawn)	none
CCOc1ccc(N(CC(=O)NCCc2ccccc2)C(=O)c2csnn2)cc1	M4 PAM 16
CC(=O)c1c(N2CCCC2)nc(=S)n(-c2ccccc2)c1C	M4 antag 47
Cc1noc(C)c1S(=O)(=O)Nc1ccc(C(=O)N2CCc3ccccc3C2)cc1	CHRM5 PAM 20
N#Cc1ccc(CC(=O)c2ccccc2)[nH]c1=O	none
CC(C)COc1ccc(C(=O)Nc2sc3c(c2C(=O)O)CC(C)(C)OC3)cc1	CHRM5 antagonist 34.1
CCN(C(=O)c1ccc2c(=O)n3c(nc2c1)CCCCC3)c1cc(OC)ccc1OC	none
COc1ccccc1C(=O)NCC(=O)OCc1nnc(-c2ccccc2)o1	none
Cc1cc(NCCCCCCCNc2cc(C)nc3cc([N+](=O)[O-])ccc23)c2ccc([N+](=O)[O-])cc2n1	M4 antag 43
CCOC(=O)c1ccc(NC(=O)c2nc[nH]c2C(=O)N(CC)CC)cc1	M4 PAM 22
CCCCCCCCCCCCCCCC[N+](C)(C)CCl	CHRM5 antagonist 29, M4 antag 35
Cc1ccc(N(CC(=O)NC2CC3CCC2C3)S(C)(=O)=O)cc1C (stereo not drawn)	M4 PAM 27.5
Cc1cccc(N2C(=O)c3ccc(C(=O)Nc4c[nH]c(=O)[nH]c4=O)cc3C2=O)c1	M4 antag 27.4
